We go through 24 compounds from ChEMBL document CHEMBL4390700, “Design, synthesis and antitumour and anti-angiogenesis evaluation of 22 moscatilin derivatives” (Bioorg Med Chem, 2019).

One assay deals with HepG2. Nature of the assay: Antiproliferative activity against human HepG2 cells incubated for 72 hrs by MTT assay. The class given is functional, cell-based. The settings on record: HepG2, 72 h. In outline: (§1)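 5×10³ cells per well preincubated 12 h at 37 °C, 5% CO₂. Medium replaced with fresh medium containing compound at various concentrations, DMSO ≤0.1%, for 72 h at 37 °C. MTT 0.5 mg/mL final added for 2 h; formazan dissolved in DMSO, A570 read; viability expressed relative to untreated cells.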
(Tetrazolium dyes change colour on reduction, which living cells bring about.)

In assay [1] the test system is HCT-116. Nature of the assay: Antiproliferative activity against human HCT116 cells incubated for 72 hrs by MTT assay. The class given is functional, cell-based. The note with it: HCT-116, 72 h. The method in brief: as §1
The next assay deals with MDA-MB-231. Nature of the assay: Antiproliferative activity against human MDA-MB-231 cells incubated for 72 hrs by MTT assay. The settings on record: MDA-MB-231, 72 h. The class given is functional, cell-based. The method in brief:
as §1

The test system of the next assay is A549. Nature of the assay: Antiproliferative activity against human A549 cells incubated for 72 hrs by MTT assay. The assay is classed as functional, cell-based. The note with it: A549, 72 h. In outline: as §1
The species named for the next assay is Danio rerio. Nature of the assay: Anti-angiogenic activity in zebrafish-guided angiogenesis model assessed as reduction in inter-segmental blood vessels measured at 72 hpf by fluorescence microscopy. The class given is functional. The method in brief:
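Tg(fli-1:EGFP) zebrafish embryos, dechorionated at 24 hpf, 20 per group, kept in embryo water containing compound at 28.5 °C for a further 48 h. All compounds screened first at 50 μM; active ones titrated for minimum effective dose. At 72 hpf embryos anesthetized in 0.016% tricaine and intersegmental vessels imaged by fluorescence microscopy. SU5416 positive control.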

A further assay has as its system MKN-45. Nature of the assay: Antiproliferative activity against human MKN45 cells incubated for 72 hrs by MTT assay. The class given is functional, cell-based. The note with it: MKN-45, 72 h. In outline:
as §1

Assay [2] deals with HCT-116. Nature of the assay: Induction of apoptosis in human HCT116 cells assessed as early apoptotic cells level at 1 uM incubated for 48 hrs by Annexin V-FITC and propidium iodide staining based flow cytometry. The assay is classed as functional. The method in brief: (§2)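 HCT116 seeded 2 × 10⁵ cells/well, adhered overnight, then exposed to compound for 48 h. Annexin V-FITC/PI double staining, read by flow cytometry. Early apoptotic cells counted as Annexin V+/PI− (lower right quadrant), late apoptotic as Annexin V+/PI+ (upper right). Culture at 37 °C, 5% CO₂, medium with 10% FBS and penicillin/streptomycin, DMSO ≤0.1%.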
(A flow cytometer gives signals particle by particle.)

The subject of assay [3] is HCT-116. Nature of the assay: Induction of apoptosis in human HCT116 cells assessed as late apoptotic cells level at 1 uM incubated for 48 hrs by Annexin V-FITC and propidium iodide staining based flow cytometry. The assay is classed as functional. The method in brief: as §2

Turning to `COc1cc(CCc2ccccn2)cc(OC)c1O`, the IC50 (usually the concentration that inhibits the measured activity by half) in the assay on HepG2 was 4.84 µM; with HCT-116 [1], 3.06 µM; in the assay on MDA-MB-231 it was over 25 µM; in the assay on A549, over 25 µM; in the assay with MKN-45, 0.66 µM. Further, in the assay listed under Danio rerio, the MED lay in the range of 25 to 50 µM.

For `COc1cc(CCc2ccccc2F)cc(OC)c1O`, the 50% inhibitory concentration (IC50) is 1.03 µM with HepG2; 0.88 µM in the assay with HCT-116 [1]; 9.22 µM with MDA-MB-231; over 25 µM in the assay with A549; over 25 µM with MKN-45. In addition, the MED in the assay listed under Danio rerio was in the range of 10 to 15 µM.

Turning to `COc1ccc(CCc2ccc(Cl)cc2)cc1OC`, the IC50 in the assay with HepG2 was 0.74 µM; in the assay with HCT-116 [1], 0.52 µM; with MDA-MB-231, 1.25 µM; in the assay with A549 it was over 25 µM; in the assay on MKN-45, 1.52 µM. The MED in the assay filed under Danio rerio was over 50 µM.

For `COc1ccc(CCc2ccc([N+](=O)[O-])cc2)cc1OC`, the IC50 was 1.6 µM in the assay with HepG2; 5.97 µM in the assay with HCT-116 [1]; over 25 µM in the assay with MDA-MB-231; over 25 µM in the assay with A549; 13.7 µM in the assay on MKN-45. Besides, the MED in the assay listed under Danio rerio is over 50 µM.

Consider `COc1cc(CCc2cccc(Cl)c2Cl)cc(OC)c1O`, for which the IC50 with HepG2 was 4.77 µM; with HCT-116 [1] it was 8.78 µM; with MDA-MB-231 it was 6.87 µM; with A549 it was 3.99 µM; in the assay with MKN-45, 0.011 µM. Moreover, the MED in the assay filed under Danio rerio fell in the range of 5 to 10 µM.

As for `COc1ccc(CCc2ccccc2)cc1OC`, the 50% inhibitory concentration (IC50) in the assay with HepG2 is 2.08 µM; with HCT-116 [1] it was 2.56 µM; in the assay with MDA-MB-231, over 25 µM; in the assay on A549, over 25 µM; in the assay on MKN-45, 21.9 µM. In addition, in the assay listed under Danio rerio, the MED is over 50 µM.

`COc1cc(CCc2ccc(Cl)c(Cl)c2)cc(OC)c1O`: the IC50 in the assay on HepG2 turned out to be 16.1 µM; in the assay with HCT-116 [1] it was 1.86 µM; in the assay with MDA-MB-231 it was 2.52 µM; with A549 it was 13.4 µM; in the assay with MKN-45, 20.6 µM. Moreover, the MED in the assay listed under Danio rerio was 20 to 25 µM.

Turning to `COc1ccc(CCc2ccccn2)cc1OC`, the 50% inhibitory concentration (IC50) in the assay on HepG2 is 13.8 µM; in the assay on HCT-116 [1], 0.93 µM; in the assay on MDA-MB-231 it was 10.5 µM; with A549 it was over 25 µM; in the assay on MKN-45, 11.1 µM. Also, the MED in the assay listed under Danio rerio was over 50 µM.

In the case of `CC(C)=CCC[C@]1(C)C=Cc2c(O)c3c(c(CC=C(C)C)c2O1)O[C@]12C(=C[C@@H]4C[C@H]1C(C)(C)O[C@@]2(C/C=C(/C)C(=O)O)C4=O)C3=O` [GAMBOGIC ACID], the IC50 in the assay with HepG2 came out at 2.36 µM; in the assay with HCT-116 [1] it was 3.11 µM; in the assay on MDA-MB-231, 1.33 µM; in the assay with A549 it was 1.47 µM; in the assay with MKN-45 it was 4.27 µM. The Activity with HCT-116 [2] stood at 33%; in the assay with HCT-116 [3], 31.8%.

Take `COc1ccccc1CCc1cc(OC)c(O)c(OC)c1`: the half-inhibitory concentration (IC50) in the assay on HepG2 is 2.48 µM; with HCT-116 [1], 14.5 µM; in the assay with MDA-MB-231, over 25 µM; with A549 it was 1.74 µM; in the assay on MKN-45 it was 2.48 µM. In the assay listed under Danio rerio, the MED was in the range of 1.25 to 2.5 µM.

With `COc1cc(CCc2cccc(F)c2)cc(OC)c1O`, the half-maximal inhibitory concentration (IC50) is 12.4 µM in the assay on HepG2; 7.57 µM in the assay with HCT-116 [1]; over 25 µM in the assay on MDA-MB-231; 2.24 µM with A549; 2.97 µM in the assay on MKN-45. The MED in the assay filed under Danio rerio was in the range of 15 to 20 µM.

On to `COc1cc(CCc2ccc(F)cc2)cc(OC)c1O`, for which the 50% inhibitory concentration (IC50) in the assay with HepG2 is 5.47 µM; in the assay with HCT-116 [1], 1.19 µM; in the assay with MDA-MB-231, over 25 µM; with A549, 4.15 µM; in the assay on MKN-45, 10.7 µM. The MED in the assay filed under Danio rerio was over 50 µM.

As to `COc1cc(CCc2ccc(Br)cc2)cc(OC)c1O`, the IC50 is 8.49 µM in the assay with HepG2; 15.8 µM in the assay with HCT-116 [1]; over 25 µM with MDA-MB-231; over 25 µM in the assay on A549; 1.49 µM in the assay on MKN-45. The MED in the assay listed under Danio rerio was in the range of 2.5 to 5 µM.

In the case of `COc1cc(CCc2ccccc2)cc(OC)c1O`, the IC50 was 7.83 µM in the assay with HepG2; 0.53 µM with HCT-116 [1]; over 25 µM in the assay with MDA-MB-231; 10.9 µM with A549; 1.04 µM with MKN-45. Besides, the MED in the assay filed under Danio rerio lay within 20 to 25 µM.

`COc1cc(CCc2ccc(Cl)cc2Cl)cc(OC)c1O`: the concentration for half-maximal inhibition (IC50) in the assay on HepG2 is 6.74 µM; with HCT-116 [1], 2.98 µM; in the assay on MDA-MB-231 it was over 25 µM; with A549, 3.84 µM; in the assay with MKN-45, 4.46 µM. The MED in the assay listed under Danio rerio lay in the range of 5 to 10 µM.

With `COc1cc(CCc2ccc(Cl)cc2)cc(OC)c1O`, the 50% inhibitory concentration (IC50) in the assay with HepG2 was 8.78 µM; with HCT-116 [1], 0.33 µM; in the assay with MDA-MB-231, over 25 µM; in the assay with A549, 22.9 µM; in the assay on MKN-45, 0.74 µM. Besides, the MED in the assay filed under Danio rerio was over 50 µM.

As to `COc1cc(CCc2cc(OC)c(O)c(OC)c2)ccc1O` [MOSCATILIN], the IC50 with HepG2 came to 3.76 µM; in the assay with HCT-116 [1], 2.29 µM; with MDA-MB-231, 0.082 µM; in the assay on A549, 2.1 µM; in the assay with MKN-45, 3.51 µM. Moreover, in the assay filed under Danio rerio, the MED was 2.5 to 5 µM.

With `Cc1cc(C)c(/C=C2\C(=O)Nc3ccccc32)[nH]1` [SEMAXANIB], in the assay listed under Danio rerio, the MED fell in the range of 1.25 to 2.5 µM.

With `COc1ccc(CCc2ccc(OC)c(OC)c2)cc1O`, the half-maximal inhibitory concentration (IC50) in the assay with HepG2 is 4.05 µM; in the assay with HCT-116 [1], 5.26 µM; in the assay on MDA-MB-231 it was 0.081 µM; in the assay with A549, 4.79 µM; with MKN-45 it was over 25 µM. Moreover, the MED in the assay filed under Danio rerio fell in the range of 40 to 50 µM.

On to `COc1ccc(CCc2ccccc2Cl)cc1OC`, for which the IC50 in the assay with HepG2 is 4.93 µM; in the assay on HCT-116 [1], 6.16 µM; in the assay on MDA-MB-231, over 25 µM; in the assay with A549, over 25 µM; in the assay on MKN-45, 2.04 µM. Moreover, the MED in the assay filed under Danio rerio lay in the range of 20 to 25 µM.

Consider `COc1cc(CCc2ccncc2)cc(OC)c1O`, for which the IC50 was 2.17 µM in the assay with HepG2; 3.74 µM in the assay on HCT-116 [1]; 6.3 µM in the assay on MDA-MB-231; over 25 µM in the assay on A549; 3.81 µM in the assay on MKN-45. In the assay filed under Danio rerio, the MED is over 50 µM.

For `COc1cc(CCc2ccc(OC)c(OC)c2)ccc1O`, the IC50 in the assay with HepG2 was determined as 2.27 µM; in the assay with HCT-116 [1], 2.69 µM; in the assay with MDA-MB-231, 1.64 µM; in the assay on A549, 3.64 µM; in the assay on MKN-45 it was 2.06 µM. In addition, in the assay listed under Danio rerio, the MED is over 50 µM.

With `COc1ccc(CCc2ccc(F)cc2)cc1OC`, the IC50 was over 25 µM in the assay on HepG2; 7.89 µM in the assay with HCT-116 [1]; 0.92 µM with MDA-MB-231; over 25 µM in the assay on A549; 3.98 µM in the assay on MKN-45. In addition, the MED in the assay listed under Danio rerio is over 50 µM.

As to `COc1cc(CCc2ccc([N+](=O)[O-])cc2)cc(OC)c1O`, the half-inhibitory concentration (IC50) in the assay with HepG2 came out at 11 µM; in the assay with HCT-116 [1] it was 3.16 µM; with MDA-MB-231 it was 8.05 µM; in the assay on A549 it was 9.13 µM; with MKN-45 it was 15.4 µM.
